In article PMC5621377 (Clinical cancer research : an official journal of the …, 2016):

Tested on: patients with Rb+ advanced solid tumors or lymphomas
Test: Safety assessments, adverse events
Assay type: in vivo, human
Outline: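 Oral test compound given daily 3-weeks-on/1-week-off in 28-day cycles, with doses escalated by a Bayesian logistic regression model with overdose control. Safety assessments, including ECGs, were done at baseline and at regular intervals. AEs were graded by CTCAE v4.0 and classed as suspected related to treatment. All patients dosed at least once were included; summaries were descriptive per dose level.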

[1] = 50 mg 3-weeks-on/1-week-off, n = 4
[2] = 70 mg 3-weeks-on/1-week-off, n = 2
[3] = 140 mg 3-weeks-on/1-week-off, n = 4
[4] = 260 mg 3-weeks-on/1-week-off, n = 4
[5] = 280 mg 3-weeks-on/1-week-off, n = 4
[6] = 350 mg 3-weeks-on/1-week-off, n = 5
[7] = 400 mg 3-weeks-on/1-week-off, n = 5

SMILES: CN(C)C(=O)c1cc2cnc(Nc3ccc(N4CCNCC4)cn3)nc2n1C1CCCC1 [ribociclib]
- Anemia, Grade 3/4, AE suspected related to study treatment [1]: 0 n (%)
- Anemia, Grade All, AE suspected related to study treatment [1]: 0 n (%)
- Appetite decreased, Grade 3/4, AE suspected related to study treatment [1]: 0 n (%)
- Appetite decreased, Grade All, AE suspected related to study treatment [1]: 0 n (%)
- Blood creatinine increased, Grade 3/4, AE suspected related to study treatment [1]: 0 n (%)
- Blood creatinine increased, Grade All, AE suspected related to study treatment [1]: 0 n (%)
- Diarrhea, Grade 3/4, AE suspected related to study treatment [1]: 0 n (%)
- Diarrhea, Grade All, AE suspected related to study treatment [1]: 0 n (%)
- Fatigue, Grade 3/4, AE suspected related to study treatment [1]: 0 n (%)
- Fatigue, Grade All, AE suspected related to study treatment [1]: 2 (50) n (%)
- Leukopenia, Grade 3/4, AE suspected related to study treatment [1]: 0 n (%)
- Leukopenia, Grade All, AE suspected related to study treatment [1]: 0 n (%)
- Lymphopenia, Grade 3/4, AE suspected related to study treatment [1]: 0 n (%)
- Lymphopenia, Grade All, AE suspected related to study treatment [1]: 0 n (%)
- Nausea, Grade 3/4, AE suspected related to study treatment [1]: 0 n (%)
- Nausea, Grade All, AE suspected related to study treatment [1]: 0 n (%)
- Neutropenia, Grade 3/4, AE suspected related to study treatment [1]: 0 n (%)
- Neutropenia, Grade All, AE suspected related to study treatment [1]: 0 n (%)
- Thrombocytopenia, Grade 3/4, AE suspected related to study treatment [1]: 0 n (%)
- Thrombocytopenia, Grade All, AE suspected related to study treatment [1]: 0 n (%)
- Vomiting, Grade 3/4, AE suspected related to study treatment [1]: 0 n (%)
- Vomiting, Grade All, AE suspected related to study treatment [1]: 0 n (%)
- Anemia, Grade 3/4, AE suspected related to study treatment [2]: 0 n (%)
- Anemia, Grade All, AE suspected related to study treatment [2]: 0 n (%)
- Appetite decreased, Grade 3/4, AE suspected related to study treatment [2]: 0 n (%)
- Appetite decreased, Grade All, AE suspected related to study treatment [2]: 0 n (%)
- Blood creatinine increased, Grade 3/4, AE suspected related to study treatment [2]: 0 n (%)
- Blood creatinine increased, Grade All, AE suspected related to study treatment [2]: 0 n (%)
- Diarrhea, Grade 3/4, AE suspected related to study treatment [2]: 0 n (%)
- Diarrhea, Grade All, AE suspected related to study treatment [2]: 0 n (%)
- Fatigue, Grade 3/4, AE suspected related to study treatment [2]: 0 n (%)
- Fatigue, Grade All, AE suspected related to study treatment [2]: 2 (100) n (%)
- Leukopenia, Grade 3/4, AE suspected related to study treatment [2]: 0 n (%)
- Leukopenia, Grade All, AE suspected related to study treatment [2]: 0 n (%)
- Lymphopenia, Grade 3/4, AE suspected related to study treatment [2]: 0 n (%)
- Lymphopenia, Grade All, AE suspected related to study treatment [2]: 0 n (%)
- Nausea, Grade 3/4, AE suspected related to study treatment [2]: 0 n (%)
- Nausea, Grade All, AE suspected related to study treatment [2]: 1 (50) n (%)
- Neutropenia, Grade 3/4, AE suspected related to study treatment [2]: 0 n (%)
- Neutropenia, Grade All, AE suspected related to study treatment [2]: 0 n (%)
- Thrombocytopenia, Grade 3/4, AE suspected related to study treatment [2]: 0 n (%)
- Thrombocytopenia, Grade All, AE suspected related to study treatment [2]: 0 n (%)
- Vomiting, Grade 3/4, AE suspected related to study treatment [2]: 0 n (%)
- Vomiting, Grade All, AE suspected related to study treatment [2]: 1 (50) n (%)
- Anemia, Grade 3/4, AE suspected related to study treatment [3]: 0 n (%)
- Anemia, Grade All, AE suspected related to study treatment [3]: 0 n (%)
- Appetite decreased, Grade 3/4, AE suspected related to study treatment [3]: 0 n (%)
- Appetite decreased, Grade All, AE suspected related to study treatment [3]: 1 (25) n (%)
- Blood creatinine increased, Grade 3/4, AE suspected related to study treatment [3]: 0 n (%)
- Blood creatinine increased, Grade All, AE suspected related to study treatment [3]: 0 n (%)
- Diarrhea, Grade 3/4, AE suspected related to study treatment [3]: 0 n (%)
- Diarrhea, Grade All, AE suspected related to study treatment [3]: 0 n (%)
- Fatigue, Grade 3/4, AE suspected related to study treatment [3]: 0 n (%)
- Fatigue, Grade All, AE suspected related to study treatment [3]: 3 (75) n (%)
- Leukopenia, Grade 3/4, AE suspected related to study treatment [3]: 0 n (%)
- Leukopenia, Grade All, AE suspected related to study treatment [3]: 0 n (%)
- Lymphopenia, Grade 3/4, AE suspected related to study treatment [3]: 0 n (%)
- Lymphopenia, Grade All, AE suspected related to study treatment [3]: 0 n (%)
- Nausea, Grade 3/4, AE suspected related to study treatment [3]: 0 n (%)
- Nausea, Grade All, AE suspected related to study treatment [3]: 0 n (%)
- Neutropenia, Grade 3/4, AE suspected related to study treatment [3]: 0 n (%)
- Neutropenia, Grade All, AE suspected related to study treatment [3]: 0 n (%)
- Thrombocytopenia, Grade 3/4, AE suspected related to study treatment [3]: 0 n (%)
- Thrombocytopenia, Grade All, AE suspected related to study treatment [3]: 0 n (%)
- Vomiting, Grade 3/4, AE suspected related to study treatment [3]: 0 n (%)
- Vomiting, Grade All, AE suspected related to study treatment [3]: 0 n (%)
- Anemia, Grade 3/4, AE suspected related to study treatment [4]: 0 n (%)
- Anemia, Grade All, AE suspected related to study treatment [4]: 0 n (%)
- Appetite decreased, Grade 3/4, AE suspected related to study treatment [4]: 0 n (%)
- Appetite decreased, Grade All, AE suspected related to study treatment [4]: 0 n (%)
- Blood creatinine increased, Grade 3/4, AE suspected related to study treatment [4]: 0 n (%)
- Blood creatinine increased, Grade All, AE suspected related to study treatment [4]: 0 n (%)
- Diarrhea, Grade 3/4, AE suspected related to study treatment [4]: 0 n (%)
- Diarrhea, Grade All, AE suspected related to study treatment [4]: 0 n (%)
- Fatigue, Grade 3/4, AE suspected related to study treatment [4]: 0 n (%)
- Fatigue, Grade All, AE suspected related to study treatment [4]: 4 (100) n (%)
- Leukopenia, Grade 3/4, AE suspected related to study treatment [4]: 0 n (%)
- Leukopenia, Grade All, AE suspected related to study treatment [4]: 1 (25) n (%)
- Lymphopenia, Grade 3/4, AE suspected related to study treatment [4]: 0 n (%)
- Lymphopenia, Grade All, AE suspected related to study treatment [4]: 2 (50) n (%)
- Nausea, Grade 3/4, AE suspected related to study treatment [4]: 0 n (%)
- Nausea, Grade All, AE suspected related to study treatment [4]: 0 n (%)
- Neutropenia, Grade 3/4, AE suspected related to study treatment [4]: 0 n (%)
- Neutropenia, Grade All, AE suspected related to study treatment [4]: 0 n (%)
- Thrombocytopenia, Grade 3/4, AE suspected related to study treatment [4]: 0 n (%)
- Thrombocytopenia, Grade All, AE suspected related to study treatment [4]: 0 n (%)
- Vomiting, Grade 3/4, AE suspected related to study treatment [4]: 0 n (%)
- Vomiting, Grade All, AE suspected related to study treatment [4]: 0 n (%)
- Anemia, Grade 3/4, AE suspected related to study treatment [5]: 0 n (%)
- Anemia, Grade All, AE suspected related to study treatment [5]: 0 n (%)
- Appetite decreased, Grade 3/4, AE suspected related to study treatment [5]: 0 n (%)
- Appetite decreased, Grade All, AE suspected related to study treatment [5]: 2 (50) n (%)
- Blood creatinine increased, Grade 3/4, AE suspected related to study treatment [5]: 0 n (%)
- Blood creatinine increased, Grade All, AE suspected related to study treatment [5]: 0 n (%)
- Diarrhea, Grade 3/4, AE suspected related to study treatment [5]: 0 n (%)
- Diarrhea, Grade All, AE suspected related to study treatment [5]: 1 (25) n (%)
- Fatigue, Grade 3/4, AE suspected related to study treatment [5]: 0 n (%)
- Fatigue, Grade All, AE suspected related to study treatment [5]: 1 (25) n (%)
- Leukopenia, Grade 3/4, AE suspected related to study treatment [5]: 0 n (%)
- Leukopenia, Grade All, AE suspected related to study treatment [5]: 1 (25) n (%)
- Lymphopenia, Grade 3/4, AE suspected related to study treatment [5]: 1 (25) n (%)
- Lymphopenia, Grade All, AE suspected related to study treatment [5]: 1 (25) n (%)
- Nausea, Grade 3/4, AE suspected related to study treatment [5]: 0 n (%)
- Nausea, Grade All, AE suspected related to study treatment [5]: 2 (50) n (%)
- Neutropenia, Grade 3/4, AE suspected related to study treatment [5]: 0 n (%)
- Neutropenia, Grade All, AE suspected related to study treatment [5]: 1 (25) n (%)
- Thrombocytopenia, Grade 3/4, AE suspected related to study treatment [5]: 0 n (%)
- Thrombocytopenia, Grade All, AE suspected related to study treatment [5]: 1 (25) n (%)
- Vomiting, Grade 3/4, AE suspected related to study treatment [5]: 0 n (%)
- Vomiting, Grade All, AE suspected related to study treatment [5]: 0 n (%)
- Anemia, Grade 3/4, AE suspected related to study treatment [6]: 0 n (%)
- Anemia, Grade All, AE suspected related to study treatment [6]: 2 (40) n (%)
- Appetite decreased, Grade 3/4, AE suspected related to study treatment [6]: 0 n (%)
- Appetite decreased, Grade All, AE suspected related to study treatment [6]: 1 (20) n (%)
- Blood creatinine increased, Grade 3/4, AE suspected related to study treatment [6]: 0 n (%)
- Blood creatinine increased, Grade All, AE suspected related to study treatment [6]: 3 (60) n (%)
- Diarrhea, Grade 3/4, AE suspected related to study treatment [6]: 0 n (%)
- Diarrhea, Grade All, AE suspected related to study treatment [6]: 1 (20) n (%)
- Fatigue, Grade 3/4, AE suspected related to study treatment [6]: 0 n (%)
- Fatigue, Grade All, AE suspected related to study treatment [6]: 1 (20) n (%)
- Leukopenia, Grade 3/4, AE suspected related to study treatment [6]: 0 n (%)
- Leukopenia, Grade All, AE suspected related to study treatment [6]: 2 (40) n (%)
- Lymphopenia, Grade 3/4, AE suspected related to study treatment [6]: 1 (20) n (%)
- Lymphopenia, Grade All, AE suspected related to study treatment [6]: 1 (20) n (%)
- Nausea, Grade 3/4, AE suspected related to study treatment [6]: 0 n (%)
- Nausea, Grade All, AE suspected related to study treatment [6]: 2 (40) n (%)
- Neutropenia, Grade 3/4, AE suspected related to study treatment [6]: 0 n (%)
- Neutropenia, Grade All, AE suspected related to study treatment [6]: 1 (20) n (%)
- Thrombocytopenia, Grade 3/4, AE suspected related to study treatment [6]: 0 n (%)
- Thrombocytopenia, Grade All, AE suspected related to study treatment [6]: 0 n (%)
- Vomiting, Grade 3/4, AE suspected related to study treatment [6]: 0 n (%)
- Vomiting, Grade All, AE suspected related to study treatment [6]: 2 (40) n (%)
- Anemia, Grade 3/4, AE suspected related to study treatment [7]: 0 n (%)
- Anemia, Grade All, AE suspected related to study treatment [7]: 2 (40) n (%)
- Appetite decreased, Grade 3/4, AE suspected related to study treatment [7]: 0 n (%)
- Appetite decreased, Grade All, AE suspected related to study treatment [7]: 0 n (%)
- Blood creatinine increased, Grade 3/4, AE suspected related to study treatment [7]: 0 n (%)
- Blood creatinine increased, Grade All, AE suspected related to study treatment [7]: 1 (20) n (%)
- Diarrhea, Grade 3/4, AE suspected related to study treatment [7]: 0 n (%)
- Diarrhea, Grade All, AE suspected related to study treatment [7]: 0 n (%)
- Fatigue, Grade 3/4, AE suspected related to study treatment [7]: 0 n (%)
- Fatigue, Grade All, AE suspected related to study treatment [7]: 1 (20) n (%)
- Leukopenia, Grade 3/4, AE suspected related to study treatment [7]: 0 n (%)
- Leukopenia, Grade All, AE suspected related to study treatment [7]: 1 (20) n (%)
- Lymphopenia, Grade 3/4, AE suspected related to study treatment [7]: 0 n (%)
- Lymphopenia, Grade All, AE suspected related to study treatment [7]: 0 n (%)
- Nausea, Grade 3/4, AE suspected related to study treatment [7]: 0 n (%)
